# The source made the active and inactive calls.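 How the source made its calls, unless noted: active means viability at or below 10% of carrier control in both of two separate runs; inconclusive means viability at or below 10% in only one of the two runs; inactive means the rest.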
# Key:
# [1] = Her2 expression decrease, cell viability multiplex – SKBR3 breast tumor cells, AlphaScreen, ATP viability, primary screen (AID 461;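 active means Her2 level under about 52% in both replicate screens, with viability over 70% of control, limit read from the data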;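 on Her2 level: lower value means less Her2 protein in the cells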;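 on viability: percent of carrier control wells set as 100% viability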); settings: SKBR3 Her2 protein level, 18-24 h, measured here: SKBR3 viability, ATP luminescence, at 10 µM
# [2] = target: Receptor tyrosine-protein kinase erbB-2 (Homo sapiens) (UniProt P04626); experiment: as above; settings: 18-24 h, at 10 µM, stronger effect = lower value
# Chain of Receptor tyrosine-protein kinase erbB-2 (Homo sapiens) (P04626 whole entry, looked up): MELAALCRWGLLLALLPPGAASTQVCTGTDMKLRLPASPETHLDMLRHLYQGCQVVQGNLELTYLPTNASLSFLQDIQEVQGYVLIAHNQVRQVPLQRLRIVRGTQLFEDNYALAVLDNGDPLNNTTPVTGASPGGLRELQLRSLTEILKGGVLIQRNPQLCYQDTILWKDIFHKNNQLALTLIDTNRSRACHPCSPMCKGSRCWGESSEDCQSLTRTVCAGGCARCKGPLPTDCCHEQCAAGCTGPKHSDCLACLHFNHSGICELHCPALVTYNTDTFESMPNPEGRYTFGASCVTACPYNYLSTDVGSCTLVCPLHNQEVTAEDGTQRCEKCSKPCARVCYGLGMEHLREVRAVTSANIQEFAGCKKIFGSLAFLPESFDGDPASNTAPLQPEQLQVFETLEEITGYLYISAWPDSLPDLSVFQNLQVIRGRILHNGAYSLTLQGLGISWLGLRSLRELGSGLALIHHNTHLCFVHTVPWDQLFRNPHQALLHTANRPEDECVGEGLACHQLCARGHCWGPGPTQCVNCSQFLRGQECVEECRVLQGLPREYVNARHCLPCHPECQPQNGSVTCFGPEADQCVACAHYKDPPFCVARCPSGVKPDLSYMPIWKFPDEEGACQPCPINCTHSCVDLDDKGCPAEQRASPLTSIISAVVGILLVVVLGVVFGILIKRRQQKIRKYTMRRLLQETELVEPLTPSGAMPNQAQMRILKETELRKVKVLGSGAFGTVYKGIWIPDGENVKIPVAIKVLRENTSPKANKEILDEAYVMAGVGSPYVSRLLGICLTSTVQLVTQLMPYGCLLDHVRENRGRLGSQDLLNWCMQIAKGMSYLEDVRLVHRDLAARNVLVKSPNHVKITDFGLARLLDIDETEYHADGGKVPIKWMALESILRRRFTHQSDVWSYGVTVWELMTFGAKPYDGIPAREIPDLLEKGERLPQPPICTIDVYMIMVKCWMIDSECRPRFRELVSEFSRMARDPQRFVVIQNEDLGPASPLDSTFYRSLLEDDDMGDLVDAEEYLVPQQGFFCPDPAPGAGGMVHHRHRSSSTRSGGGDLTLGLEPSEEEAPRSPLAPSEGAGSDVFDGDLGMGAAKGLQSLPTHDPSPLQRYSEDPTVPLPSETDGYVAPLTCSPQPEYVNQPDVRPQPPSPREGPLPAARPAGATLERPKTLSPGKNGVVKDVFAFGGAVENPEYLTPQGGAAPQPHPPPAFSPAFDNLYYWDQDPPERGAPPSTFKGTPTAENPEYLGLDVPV
# [3] = reduced viability of SK-BR-3 breast cancer cells – cell-based, 24 h, human, pilot screen (AID 572); settings: SK-BR-3 viability, CellTiter-Glo luminescence, at 10 µM, stronger effect = lower value;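 further: compound exposure lasted between 18 and 24 h rather than exactly 24 h; 100% = carrier-treated control wells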
# [4] = HUVEC growth inhibition – cell-based, human, primary screen (AID 575;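 active means viability at or below 30% in both replicate assays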;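 further: 100% = median of untreated cell wells with 0.1% DMSO on each plate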); settings: HUVEC proliferation, CellTiter-Glo luminescence, 72 h; at 10 µM; stronger effect = lower value
# Procedure, shortened: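 Assay system: Primary human umbilical vein endothelial cells | Quantity: 1250 cells per well | Medium: Supplemented EBM, 2% fetal bovine serum | Detection: CellTiter-Glo luminescence measuring cellular ATP | Read-out: % viability vs DMSO wells | Plate: Collagen-coated 384-well format | Times: 72 h exposure, 37 °C, 5% CO2, 30 min RT equilibration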
# [5] = H69AR cell proliferation blockers – human, duplicate replicates, primary screen (AID 580;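 active means viability at or under a set limit in both replicates, limit being median viability minus 3 SD, cut at about 48% in these data, passing the limit was not always enough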;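 further: 100% = mean luminescence of untreated wells and 0% = no signal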); settings: H69AR lung tumor cells viability, ATP luminescence, 72 h; at 10 µM; stronger effect = lower value
# [6] = MRP1 drug-resistance reversers in H69AR cells – cell-based, doxorubicin co-treatment, pilot screen (AID 601;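 active means viability loss from added drug above about 55%, and viability with drug at most 40%, in both replicates, limit read from the data, passing the limit was not always enough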); settings: CellTiter-Glo, 72 h, at 10 µM; for differential viability (reversal): stronger effect = higher value
# [7] = yeast transport mutant growth inhibition pilot in 384-well plates, post-Golgi transport modulator project (AID 636; in the data active means inhibition above about 31%); settings: absorbance 615 nm, about 18 h, stronger effect = higher value
# [8] = growth suppression of yeast trafficking mutant, preliminary HTS, modulators of trafficking downstream of Golgi apparatus project, 1536-format plate, OD 615 nm (AID 637; in the data active means inhibition above about 30%); settings: yeast transport mutant growth, absorbance 615 nm, 18 h; stronger effect = higher value
# [9] = H69AR cells + 2 uM doxorubicin, measured here: viability with 2 uM doxorubicin, stronger effect = lower value
# [10] = H69AR cells, compound alone cytotoxicity
SMILES,viability [1],Her2 level [2],viability [3],viability [4],viability [5],differential viability (reversal) ([6]; H69AR cells + 2 uM doxorubicin),"viability [6, 9]","viability [6, 10]",inhibition [7],inhibition [8]
COCCOC(=O)c1cc(C(=O)c2cc(F)ccc2O)coc1=N,83.5%,82.5% (inactive),83.5% (inactive),92% (inactive),91.1% (inactive),-3.97% (inactive),95.1%,91.1%,-1.56% (inactive),-5.08% (inactive)
CCOC(=O)N1CCC(NC(=O)C2CCCN2C(=O)OCc2ccccc2)CC1 (stereo not given),93%,106% (inactive),93% (inactive),103% (inactive),90.7% (inactive),-2.27% (inactive),93%,90.7%,2.89% (inactive),-7.1% (inactive)
CCOc1cc(NC(=O)c2ccccn2)c(OCC)cc1NC(=O)CC(C)C,74%,102% (inactive),74% (inactive),63.1% (inactive),89% (inactive),-6.29% (inactive),95.2%,89%,1.2% (inactive),-6.23% (inactive)
O=C(CN(c1ccccc1)S(=O)(=O)c1ccccc1)N1CCN(Cc2ccc3c(c2)OCO3)CC1,104%,73% (inactive),104% (inactive),92.7% (inactive),96.9% (inactive),5.03% (inactive),91.8%,96.9%,-6% (inactive),0.32% (inactive)
CCOc1ccccc1N1CCN(C(=O)c2ccncc2)CC1,97%,100% (inactive),97% (inactive),90.2% (inactive),93.6% (inactive),13.4% (inactive),80.2%,93.6%,-2.99% (inactive),-9.34% (inactive)
CCOC(=O)c1[nH]c(C)c(C(=O)Nc2ccccc2C)c1C,79.5%,85% (inactive),79.5% (inactive),60.8% (inactive),19.3% (active),-46.6% (inactive),65.9%,19.3%,-0.9% (inactive),3.67% (inactive)
CCC(C(=O)Nc1ncccn1)(C(F)(F)F)C(F)(F)F,86.5%,99% (inactive),86.5% (inactive),95.7% (inactive),103% (inactive),8.62% (inactive),94.6%,103%,0.27% (inactive),0.82% (inactive)
Cc1c(NS(=O)(=O)c2ccc3c(c2)n(C)c(=O)n3C)c(=O)n(-c2ccccc2)n1C,113%,93% (inactive),113% (inactive),87.3% (inactive),94.2% (inactive),3.4% (inactive),90.8%,94.2%,-4.67% (inactive),-0.98% (inactive)
COc1ccc(C2C(C(C)=O)=C(O)C(=O)N2C)c(OC)c1 (stereo not given),102%,104% (inactive),102% (inactive),109% (inactive),114% (inactive),22.1% (inactive),91.7%,114%,1.3% (inactive),-0.83% (inactive)
Cc1ccc(-c2nc3cc(N)ccc3o2)cc1,104%,115% (inactive),104% (inactive),72.6% (inactive),79.9% (inactive),-1.81% (inactive),81.7%,79.9%,-2.82% (inactive),-2.17% (inactive)
CCOC(=O)CCC(=O)Nc1ccc(S(=O)(=O)N2CCCC2)cc1,94.5%,102% (inactive),94.5% (inactive),105% (inactive),102% (inactive),5.38% (inactive),96.3%,102%,-3.68% (inactive),-4.6% (inactive)
Cc1nc2c(c(=O)n1CC1CCCO1)c1nc3ccccc3nc1n2CC(C)C (stereo not given),96.5%,89.5% (inactive),96.5% (inactive),104% (inactive),84.2% (inactive),-9.93% (inactive),94.1%,84.2%,2.63% (inactive),0.81% (inactive)
CC(C)N(O)C(=O)NC(C)(C)C,110%,99% (inactive),110% (inactive),97.8% (inactive),93.8% (inactive),-5.12% (inactive),98.9%,93.8%,-2.8% (inactive),5% (inactive)
COCCNC(=O)c1ccc(CS(=O)(=O)c2ccc(OC)cc2)o1,97%,121% (inactive),97% (inactive),87% (inactive),109% (inactive),15.8% (inactive),93.5%,109%,-1.03% (inactive),2.67% (inactive)
CC(=O)Nc1ccc(NC(=O)c2cc(C)nn2-c2ccccc2)cc1,84%,116% (inactive),84% (inactive),89.5% (inactive),108% (inactive),12.7% (inactive),95.5%,108%,2.53% (inactive),-7.9% (inactive)
CS(=O)(=O)N(CC(=O)Nc1cccc(F)c1)Cc1ccccc1,78.5%,87.5% (inactive),78.5% (inactive),87.5% (inactive),103% (inactive),13.1% (inactive),90%,103%,-3.78% (inactive),2.3% (inactive)

SMILES,viability [1],Her2 level [2],viability [3],viability [4],viability [5],differential viability (reversal) ([6]; H69AR cells + 2 uM doxorubicin),"viability [6, 9]","viability [6, 10]",inhibition [7],inhibition [8]
CC(C)COc1ccc(C(=O)OCCN2CCOCC2)cc1,98.5%,101% (inactive),98.5% (inactive),118% (inactive),98.2% (inactive),2.9% (inactive),95.3%,98.2%,-2.86% (inactive),-3.65% (inactive)
Cn1c(=O)c2c(nc(NCC3CCCO3)n2C)n(C)c1=O (stereo not given),102%,104% (inactive),102% (inactive),105% (inactive),103% (inactive),7.24% (inactive),95.5%,103%,-1.33% (inactive),-3.11% (inactive)
Cc1cc(C(=O)CSCCCn2c(=O)[nH]c3ccccc32)c(C)n1C,105%,98% (inactive),105% (inactive),110% (inactive),98.1% (inactive),9.45% (inactive),88.7%,98.1%,0.41% (inactive),-5.08% (inactive)
COc1ccc(CC(=O)NCc2ccccc2)cc1S(=O)(=O)N1CCOCC1,110%,106% (inactive),110% (inactive),93.5% (inactive),89% (inactive),-9.06% (inactive),98.1%,89%,-2.5% (inactive),5.82% (inactive)
CC1CN(c2nc3ccccc3nc2C(C#N)C(=O)OC2CCCCC2)CC(C)O1 (stereo not given),94%,97% (inactive),94% (inactive),78.7% (inactive),96.1% (inactive),12.6% (inactive),83.5%,96.1%,-5.07% (inactive),2.54% (inactive)
C=CCn1c(SCc2ccc3nonc3c2)nnc1-c1cccs1,84%,79.5% (inactive),84% (inactive),85.8% (inactive),87.3% (inactive),2.61% (inactive),84.7%,87.3%,-5.47% (inactive),0.98% (inactive)
CC(C)(C)NC(=O)C(c1ccco1)N(C(=O)Cn1nnc(-c2ccc(F)cc2)n1)c1ccccc1 (stereo not given),89.5%,80% (inactive),89.5% (inactive),101% (inactive),102% (inactive),3.25% (inactive),98.4%,102%,-0.92% (inactive),0% (inactive)
CN(CC(=O)Nc1sccc1C#N)C1CCCCC1,106%,104% (inactive),106% (inactive),89.8% (inactive),93.2% (inactive),5.53% (inactive),87.7%,93.2%,-6.67% (inactive),-4.44% (inactive)
CC(=O)C1=C(C)OC(N)=C(C#N)C1c1ccncc1 (stereo not given),133%,80.5% (inactive),133% (inactive),115% (inactive),93.2% (inactive),8.39% (inactive),84.8%,93.2%,-5.6% (inactive),5.41% (inactive)
O=C(NCCc1ccccc1)C1CCCN(S(=O)(=O)c2cccs2)C1 (stereo not given),89%,91% (inactive),89% (inactive),112% (inactive),93.8% (inactive),7.11% (inactive),86.7%,93.8%,1.79% (inactive),-0.33% (inactive)
CCOC(=O)Cn1nnnc1CN(Cc1ccc(OC)cc1)Cc1cc2cc(C)cc(C)c2[nH]c1=O,95%,105% (inactive),95% (inactive),87.3% (inactive),89.4% (inactive),15.2% (inactive),74.2%,89.4%,-1.32% (inactive),-0.55% (inactive)
CCCCCn1c2nc3ccccc3nc2c2c(=O)n(CC(C)C)cnc21,116%,103% (inactive),116% (inactive),103% (inactive),87.3% (inactive),-3.98% (inactive),91.3%,87.3%,-0.79% (inactive),3.55% (inactive)
O=C(CC(CC(=O)c1ccccc1)C(=O)O)c1ccccc1,89%,101% (inactive),89% (inactive),107% (inactive),102% (inactive),5.54% (inactive),96.5%,102%,3.6% (inactive),-6.77% (inactive)
CCc1ccc(NS(=O)(=O)c2ccc3[nH]cc(C(=O)N4CCCCC4)c(=O)c3c2)cc1,124%,92% (inactive),124% (inactive),102% (inactive),89.6% (inactive),5.6% (inactive),84%,89.6%,-5.66% (inactive),-0.81% (inactive)
Cc1ccc2c(c1)CCCN2C(=O)C1CCCO1 (stereo not given),101%,100% (inactive),101% (inactive),99.3% (inactive),108% (inactive),14.6% (inactive),93.3%,108%,-1.97% (inactive),-6.83% (inactive)
O=c1[nH]c2cc3c(cc2cc1C(c1nnnn1Cc1ccccc1)N1CCCc2ccccc21)OCO3 (stereo not given),98.5%,95.5% (inactive),98.5% (inactive),79.3% (inactive),61.6% (inactive),-0.235% (inactive),61.8%,61.6%,-3.73% (inactive),4.43% (inactive)
